An excerpt weighted towards active compounds, which were near 3.5% of everything screened.
RGS4 inh: inhibitors of human RGS4. B-score at 10 µM. HEK293 M3R/RGS4 inducible, Fluo-4 calcium flux; hits give high values; triggered by carbachol at its EC20. P49798. 310,000 compounds, 0.45% hits;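 active = B-score, a plate-corrected calcium signal, over three deviations above library mean, with baseline fluorescence within five deviations of library mean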;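 also: RGS4 expression induced by doxycycline in cells with stable M3 receptor; B-score is computed from the integrated fluorescence ratio over baseline after carbachol; higher B-score means a larger calcium signal and so more RGS4 inhibition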
Target sequence (P49798 whole entry, looked up): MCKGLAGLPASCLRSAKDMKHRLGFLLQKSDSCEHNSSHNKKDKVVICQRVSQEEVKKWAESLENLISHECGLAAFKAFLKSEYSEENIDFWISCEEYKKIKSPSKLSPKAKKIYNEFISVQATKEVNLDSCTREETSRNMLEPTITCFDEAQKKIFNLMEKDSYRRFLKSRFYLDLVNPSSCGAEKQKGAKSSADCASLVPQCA
MrgX1 ag: activates human MrgX1 receptor signaling; B-score at 10 µM; AID 588627; MrgX1-HEK293 cells, Fluo-4 calcium fluorescence, agonist mode; hits give high values; Q96LB2; 310,000 compounds, 0.44% hits;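 active = calcium response B-score plate-corrected fluorescence ratio at least 3 library SD, with starting fluorescence B-score inside 5 SD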
Target sequence (Q96LB2 whole entry, looked up): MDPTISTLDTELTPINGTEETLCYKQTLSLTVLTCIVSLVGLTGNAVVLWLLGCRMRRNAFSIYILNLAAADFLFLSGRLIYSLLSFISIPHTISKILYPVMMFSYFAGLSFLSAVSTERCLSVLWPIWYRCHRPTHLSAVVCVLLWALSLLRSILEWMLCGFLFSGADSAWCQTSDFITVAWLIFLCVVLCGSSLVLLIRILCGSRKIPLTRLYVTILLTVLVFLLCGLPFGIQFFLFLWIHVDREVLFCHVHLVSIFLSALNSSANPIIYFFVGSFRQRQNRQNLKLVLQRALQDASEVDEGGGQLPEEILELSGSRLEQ
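times = overnight plating, then 30 min 37 °C plus 30 min room-temperature dye loading | assay system = stable human MrgX1 HEK293 cell line | input = fifteen thousand cells per well | signal = kinetic calcium dye fluorescence, Fluo-4 NW | dosing = compound delivered in addition one of three | read-out = B-scored fluorescence response ratio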
MrgX1 antagonist: antagonists of human MrgX1 receptor; Q96LB2; MRGX1-HEK293 calcium flux, Fluo-4, BAM8-22 antagonism; hits give low values; B-score at 10 µM; 310,000 compounds, 1.3% hits; AID 588676;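 active = calcium-response B-score plate-corrected more than 3 library SD below zero, starting fluorescence within 5 deviations, no agonist response on first addition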;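 also: peak minus trough fluorescence over baseline after final BAM8-22 challenge near maximal dose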
MrgX1 allo act: allosterically activates human MrgX1 receptor signaling; Q96LB2; MrgX1-HEK293, Fluo-4 calcium flux, FDSS; hits give high values; B-score at 10 µM; 310,000 compounds, 0.63% hits;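 active = plate-corrected calcium response at least 3 library SD above typical, normal starting fluorescence, not activating the receptor alone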;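 also: compound read alongside a low EC10 to EC30 dose of BAM8-22 agonist; peak minus trough fluorescence over baseline measured at the second addition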
RGS4 act: RGS4 potentiation or activation. HEK293 M3R/inducible RGS4, carbachol calcium flux Fluo4; hits give low values. B-score at 10 µM. 310,000 compounds, 0.92% hits. AID 463111;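 active = B-score of the integrated calcium signal more than 4 SD below the library mean, with starting fluorescence not abnormally high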;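 also: negative B-score means reduced calcium response which marks RGS4 activation or potentiation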
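Material: M3R-expressing HEK293 line, RGS4 induced by doxycycline | Schedule: Overnight RGS4 induction, 30 min dye load 37 °C, 20 min compound RT | Measured by: Fluo4 fluorescence kinetic imaging of calcium | Read-out: Integrated calcium ratio converted to B score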
MrgX1 PAM conf: human MrgX1 positive allosteric modulation, re-confirmation | AID 602413 | activation (ratio percentage), % at 10 µM | 1,200 compounds, 13% hits | MrgX1-HEK293, Fluo-4 calcium fluorescence, FDSS | shares compounds with MrgX1 allo act;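 active = ratio at least 3 SD above the weak peptide control, stable starting fluorescence, no direct agonism earlier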;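 also: compound followed by low BAM8-22 agonist challenge near EC20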
HEK293 Ca flux: activity in parental HEK293 cells lacking MrgX1; AID 624111; 4,000 compounds, 2% hits; shares compounds with MrgX1 antagonist; fluorescence ratio F(max-min)/F0 at 10 µM; Fluo-4 calcium fluorescence, FDSS;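 active = duplicate-averaged calcium fluorescence ratio at least three times the standard deviation of buffer wells, a nonspecific response in parental cells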
HEK293 Ca counter: counter-screen for MrgX1 allosteric activators: effect in parental HEK293 cells; shares compounds with MrgX1 antagonist; parental HEK293 calcium flux, Fluo-4 fluorescence ratio; hits give high values; 4,000 compounds, 0.4% hits; fluorescence ratio F(max-min)/F0 at 10 µM; AID 624114;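 active = calcium fluorescence ratio, averaged over duplicates, at least 3 SD of the buffer-well ratio, meaning a nonspecific response in receptor-free cells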;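 also: untransfected parental HEK293 lacking MrgX1 used as counterscreen for MrgX1 allosteric activators; fluorescence change taken during the second addition on a kinetic imager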
HEK293 Ca cntr2: counter-screen for MrgX1 activators: effect in parental HEK293 cells; fluorescence ratio F(max-min)/F0 at 10 µM; shares compounds with MrgX1 antagonist; 4,000 compounds, 8.7% hits; Fluo-4 calcium fluorescence (FDSS); hits give high values;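 active = calcium fluorescence ratio at least three times the spread of buffer wells, meaning a non-specific response in parental cells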
Starred values were filed as active, the others as inactive; i = inactive; / = not tested or not shown.

SMILES	RGS4 inh	MrgX1 ag	MrgX1 antagonist	MrgX1 allo act	RGS4 act	MrgX1 PAM conf	HEK293 Ca flux	HEK293 Ca counter	HEK293 Ca cntr2
Cc1cc(C)c2c(=O)n(CC(=O)Nc3ccc(Br)c(C)c3)sc2n1	i	i	i	7.05*	i	i	i	i	i
Nc1ccc(Oc2ccc(Br)cc2)cc1	i	i	i	8.42*	i	i	i	i	i
Cc1cc(-c2nn(C)c(=O)c3ccccc23)ccc1CNC(=O)NC1CCCCC1	i	i	i	i	i	/	/	/	/
COc1ccc(C(=O)C2CCCN(Cc3c[nH]c4ccccc34)C2)c(OC)c1 (stereo unspecified)	i	i	i	i	i	/	/	/	/
CCCCn1c(=O)c(CCC(=O)OCC(=O)NCc2ccc(OC)c(OC)c2)nc2ccccc21	i	i	i	i	i	/	/	/	/
CC(C)(C)N1CC(C(=O)Nc2ccc(S(=O)(=O)N3CCCCC3)cc2)CC1=O (stereo unspecified)	i	i	i	i	i	/	/	/	/
COc1ccc(S(=O)(=O)c2c(O)c3ccc(C(=O)Nc4cccc(F)c4)cc3[nH]c2=O)cc1	i	i	i	17.5*	i	i	i	i	i
Clc1ccc(CSc2cc3c(nn2)-c2ccccc2CC3)cc1	i	i	i	7.95*	i	i	i	47.9*	i
Nc1nc(Cl)cc(Sc2ccc(F)cc2)n1	i	i	i	6.73*	i	i	i	i	i
O=C(CCn1c(=O)c2cccn2c2cccnc21)N1CCN(c2cccc(Cl)c2)CC1	i	i	i	i	i	/	/	/	/
CCSCc1nnc(SCC(=O)Nc2nccs2)n1CC	i	i	i	i	i	/	/	/	/
Cn1cnc2c(NCc3ccco3)ncnc21	i	i	i	i	i	/	/	/	/
COc1ccc(CNc2cccc(F)c2)cc1Br	i	i	i	6.5*	i	i	i	i	i
COC(=O)c1c(-c2ccc(OC)cc2)oc2ccc(-c3ccc(OC)nc3)cc12	i	i	i	i	i	/	/	/	/
Cc1cc(C)c(C(=O)Nc2ccccc2)c(CC(C)(C)C(=O)O)c1	i	i	i	i	i	/	/	/	/
COCCNC(=O)c1cccc(OC2CCN(Cc3ccccc3OCCO)CC2)c1	i	i	i	i	i	/	/	/	/
Cc1ccc(S(=O)(=O)c2cnc3cc(C)nn3c2N)cc1	i	i	i	i	i	/	/	/	/
COc1ccc(Nc2cccc3ccccc23)cc1	i	i	i	21.1*	i	i	i	i	i
O=C(/C=C/c1ccco1)Nc1ccc2c(c1)OCO2	i	i	i	i	i	/	/	/	/
COc1cccc(NC(=O)c2ccc3c(O)c(S(=O)(=O)c4ccccc4)c(=O)[nH]c3c2)c1	i	i	i	i	i	/	/	/	/
Cc1sc2ncn(C(C)C(=O)OC3CCCCC3)c(=O)c2c1C (stereo unspecified)	i	i	i	9.19*	i	i	i	i	i
Cc1ccc(S(=O)(=O)N/N=C/c2cccc3nccnc23)cc1	i	i	i	20.3*	i	i	i	i	i
O=C(CCc1ccccc1)NC(=S)Nc1cccc(Br)c1	i	i	i	8.95*	i	i	i	i	i

Assay outcomes as filed in PubChem.
